Experimental data: the RNAGym collection of RNA variant scans (doi:10.1126/science.aae0568)
This sample holds only a part of the variants without activity.

B1: tRNA (parent)
chain: GUUCCGUUGGCGUAAUGGUAACGCGUCUCCCUCCUAAGGAGAAGACUGCGGGUUCGAGUCCCGUACGGAACG

Variants of: B1
Assay: yeast fitness relative to wild type (ratio to wild type); higher = fitter; tRNA-Arg(CCU), competitive growth, 37 C, YPD
In short: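 Variants of the tRNA-Arg(CCU) gene, chemically synthesised with a 3% per-site mutation rate at 69 sites, were placed at the native genomic locus in Saccharomyces cerevisiae. The pooled strains were competed in YPD at 37°C for 24 hours in six parallel replicates. Gene amplicons from the start population and from each end population were read by 100-nucleotide paired-end sequencing. Darwinian fitness relative to wild type came from changes in genotype frequencies; genotypes needed ≥ 100 starting reads, and estimates < 0.5 were set to 0.5.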

Point of comparison: G9A C49U, yeast fitness 0.845. Against it:
- G9A C30U G68C — lower, ≤ 0.5
- G9A C31A — higher, 0.862
- G9A C31A A65C — higher, 0.871
- G9A C31A A65U — lower, ≤ 0.5
- G9A C31A C33A — lower, ≤ 0.5
- G9A C31A C46A A57G — lower, ≤ 0.5
- G9A C31A G41C A69C — lower, ≤ 0.5
- G9A C31A G50C — lower, 0.604
- G9A C31A G56A G67A — lower, ≤ 0.5
- G9A C31G C49G G51C — lower, ≤ 0.5
- G9A C31G G56C — lower, 0.753
- G9A C31G G56C C66A — lower, ≤ 0.5
- G9A C31U — higher, 0.982
- G9A C31U A40C — higher, 1.04
- G9A C31U A43U — lower, 0.697
- G9A C31U A57C U64A G68A — lower, ≤ 0.5
- G9A C31U A70C — lower, 0.766
- G9A C31U C55U — lower, 0.694
- G9A C31U C60G C61U G63A — lower, ≤ 0.5
- G9A C31U C60U C62U — lower, ≤ 0.5
- G9A C33A C46A G56C — lower, ≤ 0.5
- G9A C33G A42C C49U C55G — lower, 0.729
- G9A C33G C49A A69U — lower, ≤ 0.5
- G9A C33U A36U — lower, 0.536
- G9A C33U C49G — lower, ≤ 0.5
- G9A C33U G56A G67A — lower, ≤ 0.5
- G9A C34G — lower, 0.588
- G9A C34G A65U — lower, ≤ 0.5
- G9A C34G C55U G63A — lower, ≤ 0.5
- G9A C34G C61U C66U — lower, ≤ 0.5
- G9A C34U A36G C49G C62A A65C — lower, ≤ 0.5
- G9A C34U C46A C61A C62U — lower, ≤ 0.5
- G9A C34U C46A C62U C66U — lower, ≤ 0.5
- G9A C34U C49A G52A — lower, ≤ 0.5
- G9A C34U G44C A45C C66A — lower, 0.578
- G9A C34U G44C A45C C66G — lower, ≤ 0.5
- G9A C34U U59C A65C A69G — lower, ≤ 0.5
- G9A C46A C61A — lower, 0.53
- G9A C46G C49U A69C — lower, 0.709
- G9A C46G C61A — lower, ≤ 0.5
- G9A C46U — higher, 0.943
- G9A C46U C66U — higher, 1.04
- G9A C46U G67C — lower, 0.633
- G9A C49U A65U — lower, 0.651
- G9A C49U A69C — higher, 0.85
- G9A C49U G68A — lower, 0.668
- G9A C49U G68C — lower, 0.657
- G9A C55A — lower, 0.707
- G9A C55G — lower, 0.549
- G9A C55G A65C — lower, ≤ 0.5
- G9A C55U — lower, 0.65
- G9A C55U A70G — lower, 0.536
- G9A C55U A70U — lower, 0.623
- G9A C60G A70U — lower, 0.584
- G9A C60G G67A — lower, ≤ 0.5
- G9A C60U — lower, 0.742
- G9A C60U U64G — lower, 0.696
- G9A C61G — lower, 0.705
- G9A C62A — lower, 0.842
- G9A C66G G68C — lower, 0.571
- G9A C66U — higher, 0.898
- G9A G10A — lower, 0.577
- G9A G10A A21G A57G C66U — lower, ≤ 0.5
- G9A G10A C11U — lower, 0.668
- G9A G10A C31G — lower, ≤ 0.5
- G9A G10A C31G A65U — lower, ≤ 0.5
- G9A G10A C31G G44A — lower, ≤ 0.5
- G9A G10A C31G G52A C60U — lower, ≤ 0.5
- G9A G10A C34U C66U — lower, ≤ 0.5
- G9A G10A C46G — lower, ≤ 0.5
- G9A G10A C60U A69C — lower, 0.618
- G9A G10A G25A C31G G52A C61U — lower, ≤ 0.5
- G9A G10C A20G G25C C33U — lower, ≤ 0.5
- G9A G10C C11U U16G G41A — lower, 0.597
- G9A G10C C11U U16G G41A A70G — lower, ≤ 0.5
- G9A G10C C11U U16G G41A G48A A65U — lower, ≤ 0.5
- G9A G10C C60U U64G — lower, ≤ 0.5
- G9A G10C G25C C33U — lower, ≤ 0.5
- G9A G10C U19A — lower, ≤ 0.5
- G9A G12A — higher, 0.927
- G9A G12A C22G A43G C46G C66U — lower, ≤ 0.5
- G9A G12A C27G — lower, ≤ 0.5
